From PubChem BioAssay
PRMT1 FP inh: inhibitors of human PRMT1; recombinant PRMT1, activity-based probe fluorescence polarization; inhibition, % at 2.79 µM; 370,000 tested, 1.3% active; AID 652257;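 active means inhibition above about 21% made by adding two undisclosed values, limit read from the data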
MBD2 inh: inhibitors of human MBD2 binding to methylated oligonucleotide | 370,000 tested, 0.31% active | AID 686964 | TR-FRET | Q9UBB5 | inhibition, % at 4.4 µM; in the data active means inhibition above about 13%
LEDGF integ inh: blocks HIV-1 LEDGF/p75-dependent DNA integration; TR-FRET IN-LEDGF/p75 DNA integration, Eu/Cy5; inhibition, % at 3.7 µM; 370,000 tested, 0.64% active; AID 743269;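 active means inhibition above the screen-wide mean plus 3 SD, cut at about 13% in these data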;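 further: signal is the Cy5 over europium emission ratio at 671 and 618 nm; 0% = plate median of compound wells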
TDP2 absorb: blocks human TDP2 phosphodiesterase activity; O95551; recombinant TDP2, T5PNP hydrolysis, p-nitrophenol absorbance 415 nm; inhibition, % at 12.8 µM; 370,000 tested, 0.34% active; AID 720702;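 active means inhibition above the mean of all tested compounds plus 3 SD, set per campaign, cut at about 25% in these data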;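 further: 0% = DMSO with enzyme and 100% = buffer with substrate but no TDP2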
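System: recombinant human TDP2 / Amount: 120 nM TDP2 per well / Also added: 5 mM T5PNP chromogenic substrate / Doses: 12.8 µM single point, 1% DMSO / Incubation: 2 h at 37 °C / Detection: p-Nitrophenol epi absorbance / Evaluation: % inhibition relative to enzyme-containing and enzyme-free wells / Repeats: singlicate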
UHRF1 binding: UHRF1 methyl-DNA binding inhibition | UHRF1 binding to methylated oligo, TR-FRET | inhibition, % at 4.4 µM | 370,000 tested, 0.75% active | AID 687016 | Q96T88; in the data active means inhibition above about 21%;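 further: UHRF1 SRA domain binding a hemimethylated CpG hairpin DNA probe; 0% = median of test compound wells and 100% = reference inhibitor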
SIAE primary: inhibitors of human sialic acid acetylesterase SIAE; 370,000 tested, 0.69% active; AID 1053197; SIAE FP-Rh probe binding, fluorescence polarization; Q9HAT2; inhibition, % at 9.66 µM;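 active means inhibition above a cutoff: mean of compounds within the control limits plus 3 SD of those, cut at about 17% in these data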;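 further: 0% = plate median of compound wells and 100% = probe without SIAE protein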
PRMT1 confirm: confirmation of human PRMT1 inhibitors | shares compounds with PRMT1 FP inh | recombinant His-PRMT1, activity-based probe fluorescence polarization | inhibition, % at 2.79 µM | 3,300 tested, 42% active | AID 687036;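 active means mean inhibition across replicates above the hit cutoff derived for the earlier primary screen, cut at about 22% in these data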
Active calls of the source: *; . = no result shown. The list is not random: actives were taken first. Their share in the collection is about 3.3%.

SMILES	PRMT1 FP inh	MBD2 inh	LEDGF integ inh	TDP2 absorb	UHRF1 binding	SIAE primary	PRMT1 confirm
CCC(=O)c1c[nH]c(C(=O)NCCc2ccccn2)c1	-2	-2	1	-1	-2	5	.
Cc1ccc(Cl)cc1N1CCN(S(=O)(=O)c2ccc3c(c2)NC(=O)C(C)C(=O)N3)CC1 (stereo not given)	-1	-2	-1	-6	96*	-11	.
CC1=C(C#N)C2(O)C(=O)c3ccccc3C2(O)N1 (stereo not given)	1	4	-10	-12	3	-2	.
CCOC(=O)c1c(C)oc2c(CC(=O)c3ccccc3)c(Cl)c(O)c(O)c12	27*	-2	-8	0	2	8	4
CN1C2C=CC(=O)C1C1C(=O)N(c3ccccc3)C(=O)C12 (stereo not given)	28*	-6	0	6	0	1	2
C=C(C)CSc1nnc(-c2cc(-c3ccccc3)n[nH]2)n1N	0	2	0	10	-1	-7	.
O=c1sc(/C=N/Nc2ccccc2)c(Cl)n1Cc1ccccc1	59*	-3	-3	7	-5	4	6
O=C(CSc1nccc(=O)[nH]1)Nc1cccc(S(=O)(=O)N2CCOCC2)c1	45*	6	0	-6	4	-7	32*
COC(=O)c1c(N2C(=O)CC(Sc3ccccc3C(=O)O)C2=O)sc(C)c1C (stereo not given)	64*	4	-2	-3	0	-5	51*
NC(=O)Cn1c(=O)n(Cc2ccco2)c(=O)c2c3c(sc21)CCCCC3	21*	4	6	-1	21*	-2	.
Cc1ccc(/C=N/n2c(COc3ccccc3)n[nH]c2=S)s1	27*	-6	-7	-11	-3	10	4
Cc1c(C(=O)O)nn(-c2cccc(C(F)(F)F)c2)c(=O)c1C#N	29*	9	1	-5	5	-6	0
c1csc(-c2nc3ccccc3s2)c1	33*	-1	-3	-5	1	0	34*
CC1(C)CC(=O)C(C=Nc2cccnc2/N=C/C2=C(O)CC(C)(C)CC2=O)=C(O)C1	25*	-4	-1	11	-3	3	-2
CCC(C)(C)n1nnnc1C(C(C)C)N(Cc1ccco1)Cc1cc2cc3c(cc2[nH]c1=O)OCO3 (stereo not given)	41*	6	10	18	-5	-4	5
Cc1cc(Cl)ccc1N=c1ssnc1Cl	44*	6	5	4	6	-6	94*
OCCNc1nc(Nc2ccccc2)nc2ccccc12	0	1	-2	-2	3	14	.
Cc1cnc(NC(=O)Cc2ccc(S(=O)(=O)N3CCOCC3)s2)s1	38*	4	-2	-7	4	3	12
CCOC(=O)N1CCN(Cc2c(F)cccc2F)CC1	4	5	0	-5	-2	4	.
Brc1ccc(-c2nn3c(-c4ccccc4)nnc3s2)o1	2	-6	2	-4	-3	-1	.
CC(=Nc1cccc(O)c1)c1sc2ccccc2c1O	20	1	-1	7	1	7	.
CCCCCN1CCCCC(NC(=O)c2ccccc2C)C1=O (stereo not given)	3	-2	-1	-2	3	3	.
CCOC(=O)C1=C(C)NC2=C(C(=O)CCC2)C1c1cccnc1 (stereo not given)	-1	-3	-5	-5	6	0	.
N#CCSCC(=O)Nc1ccc(Cl)cc1	14	-1	2	-7	-1	1	.
COCCNC(=S)N(C)[C@H]1C[C@H]2c3[nH]c4ccccc4c3CCN2C(=O)[C@H]1[C@H](C)O	5	-4	2	-10	3	4	.
SMILES	PRMT1 FP inh	MBD2 inh	LEDGF integ inh	TDP2 absorb	UHRF1 binding	SIAE primary	PRMT1 confirm
COC(=O)[C@]12C[C@H](CC(=O)NCCc3ccccc3OC)C(=O)N(Cc3cccc4ccccc34)C1=C[C@H](COCc1ccccc1)O[C@@H]2C	3	1	-5	-3	-1	-7	.
CCn1c(-c2ccc(C)cc2)n[nH]c1=S	-1	2	-1	-4	0	5	.
CCn1c(SCC(=O)N2CCCCC2)nnc1-c1ccc(S(=O)(=O)N2CCN(C)CC2)cc1	-3	-7	-3	14	0	-2	.
COc1cccc(C2CC(=O)N3CN(c4ccccc4F)CSC3=C2C#N)c1 (stereo not given)	7	3	-6	6	-1	9	.
NS(=O)(=O)c1cccc(NC(=O)CSc2ncnc3ccccc23)c1	37*	4	1	-14	-1	-7	14
C=CCn1c(=O)[nH]c2nc3cc(N=CN(C)C)c(C)cc3nc2c1=O	31*	-9	-3	5	-11	-2	75*
Cn1cccc1C(=O)N1CCN(S(=O)(=O)c2ccc([N+](=O)[O-])cc2)CC1	1	-5	0	1	-4	2	.
S=c1[nH]c2ccc(Cc3ccc4[nH]c(=S)[nH]c4c3)cc2[nH]1	30*	0	3	-8	1	1	7
COC(=O)C1CCCN(C(=O)C2CCN(S(=O)(=O)c3ccccc3[N+](=O)[O-])CC2)C1 (stereo not given)	0	1	1	9	-2	-7	.
COc1cccc(-c2nn(-c3ccccc3)cc2C(=O)NCC(=O)O)c1	2	8	2	6	22*	7	.
O=C(NCc1ccccn1)c1cccc(S(=O)(=O)Nc2ccc(SC(F)F)cc2)c1	78*	1	-5	-15	4	0	40*
COCCN(C(=S)Nc1c(C)cc(C)cc1C)C(C)c1cccnc1 (stereo not given)	74*	-2	2	8	1	3	63*
COc1ccc(OCc2n[nH]c(=S)n2-c2ccc(C)cc2)cc1	8	1	-2	-4	3	3	.
O=C(Nc1ccccc1)Nc1cc(S(=O)(=O)N2CCOCC2)ccc1N1CCCC1	29*	4	-4	-1	7	-3	1
COc1ccc(NC(=O)CCCN2C(=O)/C(=C\c3ccco3)SC2=S)cc1	7	-1	2	0	-4	-1	.
COC(=O)c1ccc2nc(-c3ccc(F)cc3)c(Cc3ccc(OC)cc3C)n2c1	3	9	0	-2	21	-4	.
COc1ccc(OC)c(C2CC(=O)N3CN(c4ccccc4F)CSC3=C2C#N)c1 (stereo not given)	33*	-2	-1	-5	-1	1	22*
O=c1c2ccccc2nc(-c2ccccc2)n1/N=C/c1ccc([N+](=O)[O-])cc1	-1	-6	1	3	-1	11	.
